Test: Toxicity liver stage against HepG2, at 10uM
Type: cell-based
Set-up: test concentration 10 uM, cell line HepG2-A16-CD81EGFP
Settings: human, HepG2-A16-CD81EGFP cells; read-out: INHIBITION
Outline: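 Uninfected HepG2-A16-CD81EGFP cells, 3 × 10^3 per well, 1536-well, plated on prespotted compound at 10 μM final, parasite-free screening media added to match infected plates; puromycin 10 μM positive, DMSO 0.5% negative; run in parallel with 48 h PbLuc assay at 37 °C, 5% CO2; viability by CellTiter-Glo luminescence, normalized to controls.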

| SMILES | cytotoxicity at 10 µM [%] |
| --- | --- |
| CCn1ccnc1CN1CCCC(CO)(CCCc2ccccc2)C1 (stereo not drawn) | -4.84 |
| Cc1cccnc1NCCNC(=O)[C@H]1CNC[C@@H](C(=O)N2CCCC2)C1 | -11.3 |
| Cn1cnc(S(=O)(=O)NCCC(O)c2ccc3c(c2)OCO3)c1 (stereo not drawn) | -8.71 |
| CNC(=O)C1CN(C)CCN1c1nc(C)cc(C)n1 (stereo not drawn) | 15.3 |
| CC(=O)c1ccc(C(=O)N2C[C@H]3CC[C@@H](C2)N(CC2CCC2)C3)s1 | -5.79 |
| CC(CN(C)Cc1cccc(-n2cccn2)c1)C(F)(F)F (stereo not drawn) | 1.55 |
| CCN(CC)C(=O)NCCc1ccn(-c2ccccc2)n1 | -14 |
| Cc1cc(C)n(C2CN(c3ncnc4c3CCC4)C2)n1 | 8.09 |
| CN(Cc1ccccc1CNC(=O)C1CNC(=O)N1)C1CCCCC1 (stereo not drawn) | 5.09 |
| COc1ccc(S(=O)(=O)NCc2cccnc2N(C)C)cc1 | 5.32 |
| O=C(c1nc2c(s1)CCCN2C(=O)C1CC1)N1CCCC1 | 7.02 |
| COc1cc(CO)ccc1OCc1nc(C(C)C)no1 | 6.3 |
| O=C1CNc2ncnc(Nc3cnn(Cc4ccc(F)cc4)c3)c2N1 | 6.85 |
| Cn1ccnc1Sc1ccc(N)cn1 | 3.08 |
| CCNC(=O)N(Cc1ccoc1)C1CCCCC1 | -0.986 |
| Cc1cc(N2CCc3c(ncn3C)C2)n2nc(C(F)(F)F)nc2n1 | 4.11 |
| CC(C)(Oc1ccc(C(N)=O)cc1)C(=O)N(CCC#N)C1CC1 | 1.58 |
| CCn1c(NCC2CCCO2)nc2c(C)nn(C)c2c1=O (stereo not drawn) | -3.09 |
| O=C(CNC(=O)c1ccc2c(c1)CCC2)NCCNc1ncccn1 | -6.5 |
| CCN(C(=O)Cn1cc(NC(=O)C(C)(C)C)cn1)c1ccccc1 | 3.49 |
| COCCCn1ccc(NC(=O)NCCc2cccnc2)n1 | -0.996 |
| Cn1cnnc1C1CCN(C(=O)CCOc2ccc(Cl)cc2)CC1 | -8.94 |
| Cc1nn(-c2ccccc2)c2c1C(c1ccc(C(=O)O)cc1)CC(=O)N2 (stereo not drawn) | 10.6 |

| SMILES | cytotoxicity at 10 µM [%] |
| --- | --- |
| O=C(C[C@@H]1COC[C@H]2CN(C3CCC3)C[C@@H]12)NCc1cccnc1 | 12.9 |
| OCC(O)CSCc1nnc(-c2ccc(Cl)cc2)o1 (stereo not drawn) | 10.8 |
| COCC1N(S(=O)(=O)c2cn(C)cn2)C2CCC1(O)CC2 (stereo not drawn) | -2.04 |
| CCS(=O)(=O)c1ccccc1C(=O)NCC1Cc2ccccc2O1 (stereo not drawn) | -0.561 |
| Cc1cc(C)nc(C2CCN(C3CCOCC3)C2)n1 (stereo not drawn) | 0.469 |
| COCCOc1ccc(NC(=O)C2CC(=O)N(C(C)C)C2)cn1 (stereo not drawn) | -17.6 |
| Cc1ccc(S(=O)(=O)N2CCn3nc(C)nc3C2)c(Cl)c1 | 5.09 |
| COCC1c2nnn(CC3CC3)c2CCN1C(=O)c1cc(C)on1 (stereo not drawn) | -132 |
| CCN1CCC(CC(=O)NCc2nc(C)cc(C)n2)CC1 | -8.75 |
| COc1ncccc1CNC(=O)c1c[nH]c(=O)c(Br)c1 | -2.62 |
| O=C(CCn1ncc2c(Cl)cccc21)NCCCn1cccn1 | 6.25 |
| CC(=O)NCc1ccc(C(=O)N2CCCc3c(F)ccc(C)c32)o1 | -0.883 |
| Cc1nn(C)cc1CCC(=O)N1CCCC(n2cncn2)C1 (stereo not drawn) | 1.9 |
| CCN(CC1CCCO1)C(=O)Nc1cccc(Cl)c1OC (stereo not drawn) | -21.4 |
| O=C(CCc1n[nH]c2c1CCCC2)N1C[C@H]2CC[C@@H](C1)N(CC1CC1)C2 | -3.73 |
| COCCCNC(=O)CCn1nc(C)c2ccccc21 | 9.87 |
| Cc1nc(C2CCCN2C(=O)CCCn2cncn2)no1 (stereo not drawn) | 6.62 |
| Cc1cnc(C(NC(=O)NCC2(CO)CC2)C2CC2)s1 (stereo not drawn) | 1.8 |
| COCCNc1ccc(CC2CCCN(C3CCCC3)C2)nn1 (stereo not drawn) | 3.07 |
| CCc1nnsc1C(=O)N1CCCN(Cc2ccc(C)cc2)CC1 | -4.28 |
| CS(=O)(=O)N1CC2(CCN(CC3CCCCC3)C2)Cc2ccccc21 (stereo not drawn) | 23.3 |
| COCCc1noc(C2CCN(S(=O)(=O)c3cccs3)CC2)n1 | 7.51 |
| CC(C)(C)C(CCO)NC(=O)Nc1ccccc1 (stereo not drawn) | -3.3 |

| SMILES | cytotoxicity at 10 µM [%] |
| --- | --- |
| Cc1ccc(NC2CCN(C(=O)Cn3nc(C)cc3C)CC2)nn1 | -1.81 |
| CC(=O)c1ccc(N2CCC3(CCC(=O)N(C4CC4)C3)CC2)nc1 | 4.36 |
| O=C(NCc1cncc2c1CCN(C1CCOCC1)C2)c1ccco1 | -0.758 |
| O=C(Cc1ccc(Cl)cc1)N1CCC(O)(C(F)(F)F)C1 (stereo not drawn) | -12.3 |
| CC(C)c1cc(C(=O)N2CCOCC2CC(=O)c2ccco2)nn1C (stereo not drawn) | 5.52 |
| CCOCC1CN(C2CCCC2)Cc2cnn(CC3CCOCC3)c21 (stereo not drawn) | -9.13 |
| CNS(=O)(=O)c1cccc(C(C)NCc2nccn2C(C)C)c1 (stereo not drawn) | -12.6 |
| CC1CCN(CC(=O)N(Cc2ccccc2)Cc2nccs2)C1=O (stereo not drawn) | -0.0342 |
| CCCS(=O)(=O)N(C)C(=O)CCc1ccsc1 | 0.321 |
| Cn1cc(NC(=O)c2ccccn2)cc(Cl)c1=O | 7.7 |
| Cn1ccnc1-c1ccc(NC[C@H]2CCc3ccccc3O2)nn1 | -5.71 |
| CN(CC(F)(F)F)C(=O)CNC(=O)N1CCCC(N(C)C)C1 (stereo not drawn) | -7.91 |
| COc1ccccc1CNC(Cn1cncn1)c1ccccc1 (stereo not drawn) | -6.1 |
| Cc1cccc(Nc2ccc(C3CCN(Cc4ncc[nH]4)CC3)nc2)n1 | -2.83 |
| CCc1cnc(CN(C)C2CCN(CC3CCC3)C2)o1 (stereo not drawn) | -5.99 |
| COc1ccc2c(ccn2CC(=O)N2CCCC2Cn2cccn2)c1 (stereo not drawn) | -0.429 |
| N#CCSCCCN1CCN(C(=O)c2ccccc2F)CC1 | -147 |
| Cc1cccc(CN2C(=O)CCC23CCN(C(=O)c2ccco2)CC3)c1 | 6.09 |
| O=C(O)C1(Oc2ccc3ccccc3c2)CCN(c2ccncc2)CC1 | 0.542 |
| Cc1ccsc1C(CNC(=O)c1cc(=O)[nH]c(=O)[nH]1)N(C)C (stereo not drawn) | 8.99 |
| COCC(=O)N1CCOC(c2ccc(N(C)C)cn2)C1 (stereo not drawn) | -13.1 |
| CC(C)N(C)C(=O)C1CCN(Cc2cc3c(cc2O)CCC3)CC1 | 6.15 |
| Cc1cc(C[C@@H]2COC[C@@H]2NC(=O)CNC(=O)N(C)C)on1 | 2.57 |

| SMILES | cytotoxicity at 10 µM [%] |
| --- | --- |
| CC(c1cccnc1)N(C)Cc1cc(O)c2cc(F)ccc2n1 (stereo not drawn) | 10.8 |
| OCc1ccc(CN2CCC(n3cc(-c4ccsc4)nn3)CC2)o1 | 6.77 |
| COCc1ncc(CN2C[C@@H](C(=O)O)[C@H](C(C)C)C2)cn1 | -2.97 |
| O=C(Cn1cnnn1)Nc1ccc(F)cc1OCC1CC1 | 5.38 |
| Cc1cc(NC2CCc3ncnn3C2)n2nc(C(F)(F)F)nc2n1 (stereo not drawn) | 2.93 |
| NC(=O)C1CCN(C(=O)c2ccn(-c3cccc(Cl)c3)n2)C1 (stereo not drawn) | -0.433 |
| c1cc(CNc2cnc(C3CCCN3)cn2)ccn1 (stereo not drawn) | -6.77 |
| Cc1occc1C(=O)N1CCC2(CC1)CN(c1ccccn1)CCO2 | -75.6 |
| CC(=O)c1cccc(S(=O)(=O)N2CCC(c3n[nH]c(C)n3)CC2)c1 | -5.83 |
| CC(C)NC(=O)N1CCC2(CC1)Cc1ccccc1CNC2=O | 1.33 |
| COc1ncccc1C(=O)N1CCN(C(=O)Cc2ccccn2)CC1 | 0.722 |
| CC(C)OCCSc1nnnn1C1CCOCC1 | -0.494 |
| Fc1ccc(CNCC2OCCc3cn(CC4CC4)nc32)cc1 (stereo not drawn) | 0.925 |
| CC(=O)N1CCC(C(=O)N2CCC2c2nc(-c3ccc(C)s3)no2)CC1 (stereo not drawn) | 3.15 |
| CCn1ccnc1CN1CCC(CCC(=O)Nc2ccccc2Cl)CC1 | -26.5 |
| OCCN1CCCC(c2nccnc2Oc2ccccc2)C1 (stereo not drawn) | -25.5 |
| COCCNC(=O)CCNc1cc(C)nc(-c2ccncc2)n1 | -1.26 |
| COc1cccc(S(=O)(=O)NC2CNC(=O)C2)c1 (stereo not drawn) | -21.7 |
| CC(C)(C)c1ccc(OCc2nc3c(c(=O)[nH]2)CCNC3)cc1 | 5.11 |
| Cc1cc(NC(=O)C(C)Oc2ccc3c(c2)OCO3)no1 (stereo not drawn) | -5.08 |
| CCC1COCCN1C(=O)NCc1nccn1CC(C)C (stereo not drawn) | -3.36 |
| CN(CCNC(=O)N1CCN(Cc2ccon2)CC1)C1CCCC1 | 15.6 |
| O=C(NCC1CC1)C1=NOC2(CCN(Cc3ccsc3)C2)C1 (stereo not drawn) | 1.47 |

| SMILES | cytotoxicity at 10 µM [%] |
| --- | --- |
| Cc1cc2nc(SCC(=O)NC(C)C)n(Cc3ccco3)c(O)c-2n1 | 10.5 |
| O=C(CN1CCCCC1Cn1cccn1)NC1CCN(C2CC2)CC1 (stereo not drawn) | -4.43 |
| Cc1nc(N)cc(C2CN(C(=O)c3cscn3)CCO2)n1 (stereo not drawn) | 7.03 |
| CCc1ccc(C2COCCN2C(=O)Nc2ccc(C(N)=O)c(Cl)c2)o1 (stereo not drawn) | 2.42 |
| CCC(CNC(=O)c1cc(OC)ccc1Br)N1CCc2ccccc2C1 (stereo not drawn) | -6.78 |
| C[C@@H]1CN(C2CCOC2)C[C@]12CCN(Cc1cccnc1)C2=O (stereo partly drawn) | -106 |
| c1csc(-c2nc(CN3CCCC3Cn3cccn3)co2)c1 (stereo not drawn) | 11.1 |
| COCCN(CCOC)c1ncccc1I | -2.69 |
| COCCNC(=O)[C@@H](C)[C@@H]1CCc2c(C)cc(OCC(=O)O)c(C)c2C1 | 0.523 |
| Cc1c(COC(C)C)cccc1NC(=O)N1CCC(N2CCCC2)C1 (stereo not drawn) | -5.56 |
| OCCNc1nc(Nc2ccccc2)c2nccnc2n1 | 3.72 |
| CCc1c(C)nc(C)nc1N1C[C@@H](CN(CC)CCO)[C@@H](CO)C1 | 1.5 |
| Cn1cc(C(NCc2ccc(F)cc2)c2cccc(F)c2)cn1 (stereo not drawn) | 0.137 |
| CC(C)CC(C#N)NC(=O)CCNC(=O)C(C)(C)C (stereo not drawn) | -3.3 |
| Cc1ccc(C(=O)N2CCC3(CCN(c4ccsc4)C3=O)C2)cn1 (stereo not drawn) | -127 |
| c1ccc(C(c2ccccc2)N2CCN(CCn3cncn3)CC2)cc1 | -7.72 |
| Cc1cccc(C(C(=O)N2CC(c3ccncc3)C2)N(C)C)c1 (stereo not drawn) | -8.29 |
| CCN(C)c1ccc(CNC(=O)CCn2cc(C)cn2)cc1F | -9.51 |
| Cc1ccc(C)c(NC(=O)N2C[C@H](N(C)C)C[C@H]2CO)c1 | -0.861 |
| CCN1CC2(CC1=O)CN(Cc1cnn(C)c1)CCN(C(=O)N(C)C)C2 (stereo not drawn) | -1.9 |
| CCn1cnnc1CNC(=O)N1CCCC1 | -3.3 |

From ChEMBL document CHEMBL4513216, “Probing the Open Global Health Chemical Diversity Library for Multistage-Active Starting Points for Next-Generation Antimalarials” (ACS Infect Dis, 2020)
